Measured values: ChEMBL document CHEMBL4251575, “Design, synthesis, and biological evaluation of 1,3-diarylisoquinolines as novel topoisomerase I catalytic inhibitors” (Eur J Med Chem, 2018)
Activity calls are given as the source filed them. The calls are words filed in the database; no cut-off is given here.

What was measured:
MCF-10A = test: Cytotoxicity against human MCF10A cells after 72 hrs by cell counting kit-8 analysis; type: cell-based
Outline: (§1)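 Cells seeded at 2×10^5 or 1×10^5 per well, grown overnight in medium with 10% FBS at 37 °C, 5% CO₂, then FBS-starved 4 h. Graded compound concentrations given for 72 h. CCK-8 then added for 4 h and absorbance read at 450 nm. IC50 from a four-parameter logistic fit; mean ± S.D. of three experiments, each in triplicate.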

T47D = test: Cytotoxicity against human T47D cells after 72 hrs by cell counting kit-8 analysis; type: functional, cell-based; outline: as §1
HCT-15 = test: Cytotoxicity against human HCT15 cells after 72 hrs by cell counting kit-8 analysis; type: functional, cell-based; details: HCT-15, 72 h; outline: as §1
[1] = biological target: T1, DNA topoisomerase 1 (Homo sapiens) (UniProt P11387); test: Inhibition of human recombinant DNA topoisomerase 1-mediated DNA relaxation at 100 uM incubated for 30 mins using pBR322 DNA substrate by ethidium bromide dye-based agarose gel electrophoresis relative to control camptothecin
T1 sequence (whole entry): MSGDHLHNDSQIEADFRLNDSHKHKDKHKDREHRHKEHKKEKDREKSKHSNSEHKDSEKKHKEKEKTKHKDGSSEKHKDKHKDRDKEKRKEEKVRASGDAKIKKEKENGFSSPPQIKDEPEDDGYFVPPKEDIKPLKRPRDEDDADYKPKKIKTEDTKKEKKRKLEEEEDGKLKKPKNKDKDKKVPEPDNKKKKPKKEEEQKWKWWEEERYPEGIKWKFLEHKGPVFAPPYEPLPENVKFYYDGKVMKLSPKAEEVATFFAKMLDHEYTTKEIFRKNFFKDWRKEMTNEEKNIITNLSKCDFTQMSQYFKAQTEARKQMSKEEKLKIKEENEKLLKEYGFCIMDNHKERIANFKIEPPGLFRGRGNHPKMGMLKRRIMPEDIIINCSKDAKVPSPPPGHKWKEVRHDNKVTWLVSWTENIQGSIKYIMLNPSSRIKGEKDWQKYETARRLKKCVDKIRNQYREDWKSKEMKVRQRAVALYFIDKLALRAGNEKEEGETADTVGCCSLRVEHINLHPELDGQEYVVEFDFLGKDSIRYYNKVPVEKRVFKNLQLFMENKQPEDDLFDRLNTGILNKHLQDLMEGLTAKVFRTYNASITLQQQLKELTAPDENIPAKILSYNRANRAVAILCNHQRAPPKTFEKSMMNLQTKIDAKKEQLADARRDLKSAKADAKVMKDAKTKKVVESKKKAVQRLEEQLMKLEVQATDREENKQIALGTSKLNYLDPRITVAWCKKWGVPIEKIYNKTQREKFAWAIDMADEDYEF
Outline: (§2)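 pBR322 (100 ng) with recombinant human topo I (0.4 units) in 10 mM Tris-HCl pH 7.9, 150 mM NaCl, 0.1% BSA, 1 mM spermidine, 5% glycerol, 30 min at 37 °C. Stopped with sarcosyl/glycerol/dye and run on 1% agarose/TAE at 15 V for 7 h. EtBr-stained; supercoiled DNA quantified as % inhibition. Relative values are the ratio to the camptothecin control.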

[2] = biological target: T1, DNA topoisomerase 1 (Homo sapiens); test: Inhibition of human recombinant DNA topoisomerase 1-mediated DNA relaxation at 20 uM incubated for 30 mins using pBR322 DNA substrate by ethidium bromide dye-based agarose gel electrophoresis relative to control camptothecin; outline: as §2
[3] = biological target: DNA topoisomerase 2-alpha (Homo sapiens) (UniProt P11388); test: Inhibition of human DNA topoisomerase 2 alpha-mediated DNA relaxation at 100 uM incubated for 30 mins using pBR322 DNA substrate by ethidium bromide dye-based agarose gel electrophoresis relative to control etoposide
Outline: (§3)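 Stopped with EDTA and run on 1% agarose/TAE at 25 V for 4 h. EtBr-stained; supercoiled DNA quantified as % inhibition. Relative values are the ratio to the etoposide control.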

Sus scrofa [4] = species on record: Sus scrofa; test: Inhibition of porcine brain tubulin polymerization at 10 uM after 61 mins by spectroscopic analysis
Outline: (§4)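 Porcine brain tubulin at 1.5 mg/mL final in cold PEM buffer (80 mM Na-PIPES pH 6.9, 1 mM MgCl₂, 30% glycerol, 1 mM EGTA) with 1 mM GTP. Compounds were dissolved in DMSO and diluted in PEM. They were pre-warmed 2 min at 37 °C before tubulin was added. DMSO vehicle and paclitaxel controls. A340 was read each minute for 61 min at 37 °C.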

[5] = biological target: T1, DNA topoisomerase 1 (Homo sapiens); test: Inhibition of human recombinant DNA topoisomerase 1-mediated DNA relaxation at 100 uM incubated for 30 mins using pBR322 DNA substrate by ethidium bromide dye-based agarose gel electrophoresis; outline: as §2
[6] = biological target: T1, DNA topoisomerase 1 (Homo sapiens); test: Inhibition of human recombinant DNA topoisomerase 1-mediated DNA relaxation at 20 uM incubated for 30 mins using pBR322 DNA substrate by ethidium bromide dye-based agarose gel electrophoresis; outline: as §2
[7] = biological target: DNA topoisomerase 2-alpha (Homo sapiens) (UniProt P11388); test: Inhibition of human DNA topoisomerase 2 alpha-mediated DNA relaxation at 100 uM incubated for 30 mins using pBR322 DNA substrate by ethidium bromide dye-based agarose gel electrophoresis; outline: as §3
Sus scrofa [8] = species on record: Sus scrofa; test: Induction of porcine brain tubulin polymerization at 10 uM after 61 mins by spectroscopic analysis; outline: as §4
[9] = biological target: T1, DNA topoisomerase 1 (Homo sapiens); test: Poison activity at topoisomerase 1 in human T47D cells assessed as induction of induction of DNA damage by measuring tail DNA levels at 5 uM after 24 hrs by SYBR Green staining-based comet assay; type: cell-based
Outline: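 T47D cells seeded 1 x 10⁵ per well, treated 24 h, trypsinised, resuspended in ice-cold PBS, embedded in low-melting agarose on slides. Lysed 30 min at 4 °C in the dark, alkaline unwinding (pH > 13) 30 min at r.t., alkaline electrophoresis 20 min at 15 V, SYBR Green staining, fluorescence microscopy; % tail DNA versus untreated control.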

Sus scrofa [10] = species on record: Sus scrofa; test: Inhibition of porcine brain tubulin polymerization at 15 uM after 61 mins by spectroscopic analysis; outline: as §4
[11] = biological target: T1, DNA topoisomerase 1 (Homo sapiens); test: Poison activity at topoisomerase 1 (unknown origin) assessed as […] in enzyme mediated DNA cleavage complex formation by measuring increase in nicked DNA level at 500 uM using supercoiled pBR322 plasmid DNA as substrate after 20 mins by ethidium bromine dye-based agarose gel electrophoresis analysis
Outline: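 Supercoiled pBR322 (100 ng) pre-reacted 10 min with topo I (3 units), then compound added for 20 min at 37 °C. Stopped with 0.5% sarcosyl and digested with proteinase K at 45 °C for 30 min, then heated 2 min at 70 °C. Run on 1.5% agarose/TAE containing 0.5 μg/mL EtBr; nicked DNA versus DMSO control, CPT as poison control.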

[12] = biological target: T1, DNA topoisomerase 1 (Homo sapiens); test: Poison activity at topoisomerase 1 in human T47D cells assessed as induction of induction of DNA damage by measuring tail DNA levels at 10 uM after 24 hrs by SYBR Green staining-based comet assay; type: cell-based
Outline: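 T47D cells seeded at 1×10^5 per well and treated 24 h, then trypsinized and suspended in ice-cold PBS. Embedded in low-melting agarose, lysed 30 min at 4 °C and alkaline-unwound (pH > 13) 30 min at r.t. Alkaline electrophoresis 20 min at 15 V, then SYBR Green stain and fluorescence microscopy. Read-out is % tail DNA versus untreated and CPT controls.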

DNA = test: Binding affinity to […] (unknown origin) at 100 uM preincubated for 30 mins in presence of Hoechst 33342 followed by compound addition measured after 30 mins by fluorescence assay; type: nucleic-acid assay
Outline: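 ctDNA (30 µM final) pre-mixed with Hoechst 33342 (1 µg/mL final) in 10 mM Tris (pH 7.2), 30 min at r.t. with shaking. Compound then added (0–100 μM series; DMSO 1% in all wells, DMSO-only control) and incubated 30 min at r.t. Fluorescence read at 361 nm excitation, emission spectrum 400–600 nm.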

[13] = biological target: T1, DNA topoisomerase 1 (Homo sapiens); test: Poison activity at human topoisomerase 1 assessed as induction of relaxation of pHOT1 DNA substrate at 1000 uM incubated for 30 mins by ethidium bromide dye-based agarose gel electrophoresis analysis
Outline: (§5)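 pHOT1 (100 ng) relaxed first with topo I (3 units) in 10 mM Tris-HCl pH 7.5, 1 mM EDTA, 30 min at 37 °C. Compound then added for a further 30 min at 37 °C; amsacrine positive control at 100–1000 μM. Stopped with 1% SDS and run on 1% agarose at 15 V/cm for 12–15 h. EtBr-stained and imaged.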

[14] = biological target: T1, DNA topoisomerase 1 (Homo sapiens); test: Inhibition of DNA topoisomerase-1 in human T47D cells assessed as decrease in free topoisomerase-1 levels incubated for 2 hrs by band depletion assay; type: cell-based
Outline: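 T47D cells seeded at 2×10^5 in 60-mm plates. On day 2 they were treated 2 h at 37 °C, harvested by trypsin and held in PBS containing the same compound concentration. Lysis in 62.5 mM Tris-HCl pH 6.8, 1 mM EDTA, 2% SDS with sonication, then centrifuged. 50 µg protein run on 8% SDS-PAGE; Western blot for free topo I with ECL detection.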

[15] = biological target: T1, DNA topoisomerase 1 (Homo sapiens); test: Inhibition of free DNA topoisomerase-1 in human T47D cells at 50 uM assessed as suppression of camptothecin-induced decrease in free topoisomerase-1 levels pre-treated before camptothecin addition and measured after 2 hrs by band depletion assay; type: cell-based
[16] = biological target: T1, DNA topoisomerase 1 (Homo sapiens); test: Poison activity at human topoisomerase 1 assessed as induction of relaxation of pHOT1 DNA substrate at 100 to 1000 uM incubated for 30 mins by ethidium bromide dye-based agarose gel electrophoresis analysis; outline: as §5

DNA topoisomerase 2-alpha (Homo sapiens), sequence (P11388 whole entry): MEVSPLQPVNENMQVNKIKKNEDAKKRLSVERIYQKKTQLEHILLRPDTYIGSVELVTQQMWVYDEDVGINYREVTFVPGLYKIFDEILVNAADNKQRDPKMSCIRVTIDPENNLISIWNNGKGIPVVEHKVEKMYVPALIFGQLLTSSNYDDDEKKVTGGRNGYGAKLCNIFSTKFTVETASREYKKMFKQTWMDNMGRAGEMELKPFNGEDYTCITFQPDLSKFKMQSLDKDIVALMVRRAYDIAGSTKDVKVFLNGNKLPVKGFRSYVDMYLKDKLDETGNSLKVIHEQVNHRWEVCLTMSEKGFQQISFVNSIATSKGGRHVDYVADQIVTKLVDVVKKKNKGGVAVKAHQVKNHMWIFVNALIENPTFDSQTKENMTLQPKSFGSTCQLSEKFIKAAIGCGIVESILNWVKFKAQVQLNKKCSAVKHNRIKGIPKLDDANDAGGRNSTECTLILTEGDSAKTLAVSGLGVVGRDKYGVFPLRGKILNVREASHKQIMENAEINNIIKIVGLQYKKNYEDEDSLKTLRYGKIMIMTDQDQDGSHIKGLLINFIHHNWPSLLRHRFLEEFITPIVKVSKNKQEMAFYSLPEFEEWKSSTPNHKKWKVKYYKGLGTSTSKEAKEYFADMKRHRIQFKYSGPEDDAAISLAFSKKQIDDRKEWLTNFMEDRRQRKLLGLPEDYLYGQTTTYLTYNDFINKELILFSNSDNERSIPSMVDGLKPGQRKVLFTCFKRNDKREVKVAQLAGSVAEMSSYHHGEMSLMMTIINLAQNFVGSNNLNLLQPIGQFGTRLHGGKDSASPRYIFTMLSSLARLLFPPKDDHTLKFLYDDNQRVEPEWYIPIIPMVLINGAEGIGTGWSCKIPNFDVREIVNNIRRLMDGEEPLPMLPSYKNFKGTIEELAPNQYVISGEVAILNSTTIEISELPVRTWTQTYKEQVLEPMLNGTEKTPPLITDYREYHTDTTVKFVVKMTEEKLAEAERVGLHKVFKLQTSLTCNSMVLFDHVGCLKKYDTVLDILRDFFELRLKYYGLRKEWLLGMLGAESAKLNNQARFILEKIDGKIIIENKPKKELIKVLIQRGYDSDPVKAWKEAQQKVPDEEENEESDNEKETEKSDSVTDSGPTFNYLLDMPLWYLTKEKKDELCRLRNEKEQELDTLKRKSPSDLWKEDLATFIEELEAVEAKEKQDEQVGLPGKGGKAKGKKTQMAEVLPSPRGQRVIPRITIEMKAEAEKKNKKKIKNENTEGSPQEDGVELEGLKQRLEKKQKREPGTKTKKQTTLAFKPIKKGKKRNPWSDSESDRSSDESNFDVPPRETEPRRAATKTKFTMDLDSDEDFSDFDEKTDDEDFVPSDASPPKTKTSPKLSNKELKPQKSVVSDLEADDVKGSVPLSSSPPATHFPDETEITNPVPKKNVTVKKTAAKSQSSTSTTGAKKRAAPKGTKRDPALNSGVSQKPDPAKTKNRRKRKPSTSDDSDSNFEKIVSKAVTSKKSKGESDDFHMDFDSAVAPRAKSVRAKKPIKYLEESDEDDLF

Row | Structure (SMILES) | IC50 (MCF-10A) | IC50 (T47D) | IC50 (HCT-15) | Ratio [1] | Ratio [2] | Ratio [3] | inhibition (Sus scrofa [4]) | inhibition [5] | inhibition [6] | inhibition [7] | Tubulin polymerization induction (Sus scrofa [8]) | Activity [9] | inhibition (Sus scrofa [10]) | Activity [11] | Activity [12] | Activity (DNA) | Activity [13] | inhibition [14] | inhibition [15] | Activity [16]
1 | COc1ccc(-c2cc3cc(C)ccc3c(-c3cccc(O)c3)n2)c(C)c1 | 5050 nM | 560 nM | 1750 nM | 1.13 | 2.46 | 0.2 | Active | 73.4% | 70.4% | 12.3% | inactive | – | – | – | – | – | – | – | – | –
2 | CC[C@@]1(O)C(=O)OCc2c1cc1n(c2=O)Cc2cc3ccccc3nc2-1 | – | – | – | – | – | – | – | – | – | – | – | 25% | – | – | – | – | – | – | – | –
3 | COc1ccc(-c2cc3cc(C)ccc3c(-c3cccc(N)c3)n2)c(C)c1 | 5740 nM | 740 nM | 2770 nM | 1.22 | 2.53 | 0.06 | – | 79.7% | 72.4% | 4.1% | inactive | 5.82% | Active | inactive | 9.43% | inactive | inactive | inactive | Active | –
4 | COc1cc(NS(C)(=O)=O)ccc1Nc1c2ccccc2nc2ccccc12 | – | – | – | – | – | – | – | – | – | – | – | – | – | – | – | – | – | – | – | Active
